In assay [1] the target is T1, TLR2/TLR6 (Mus musculus) (UniProt Q9QUN7+Q9EPW9). Briefly: Inhibition of TLR2/6 in BALB/c mouse BMDM assessed as downregulation of BLP-stimulated IL-12p40 level at 5 ug/ml preincubated for 18 hrs followed by BLP challenge measured after 24 hrs by ELISA relative to control. Type of assay: protein-complex assay. Put shortly: (§1)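 BALB/c male bone marrow macrophages were differentiated 7 days with L929 supernatant (≥99% CD11b+/F4/80+). Cells were plated at 2 × 10^5/well in triplicate, rested overnight, and given compounds at 5 μg/mL for 18 h. They were then stimulated with 100 ng/mL S. minnesota LPS, 10 ng/mL Pam3CSK4 (BLP) or 0.01 μM CpG for 24 h. Supernatant IL-12p40 and IL-6 were measured by ELISA (sensitivity 16 pg/mL).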
On the technique in general: ELISA stands for enzyme-linked immunosorbent assay.

The target in assay [2] is T1, TLR2/TLR6 (Mus musculus). Briefly: Inhibition of TLR2/6 in BALB/c mouse BMDM assessed as downregulation of BLP-stimulated IL-6 level at 5 ug/ml preincubated for 18 hrs followed by BLP challenge measured after 24 hrs by ELISA relative to control. Type of assay: protein-complex assay. Put shortly: as §1
Assay [3] has as its target T2, Toll-like receptor 4 (Mus musculus) (UniProt Q9QUK6).
T2 sequence (whole entry): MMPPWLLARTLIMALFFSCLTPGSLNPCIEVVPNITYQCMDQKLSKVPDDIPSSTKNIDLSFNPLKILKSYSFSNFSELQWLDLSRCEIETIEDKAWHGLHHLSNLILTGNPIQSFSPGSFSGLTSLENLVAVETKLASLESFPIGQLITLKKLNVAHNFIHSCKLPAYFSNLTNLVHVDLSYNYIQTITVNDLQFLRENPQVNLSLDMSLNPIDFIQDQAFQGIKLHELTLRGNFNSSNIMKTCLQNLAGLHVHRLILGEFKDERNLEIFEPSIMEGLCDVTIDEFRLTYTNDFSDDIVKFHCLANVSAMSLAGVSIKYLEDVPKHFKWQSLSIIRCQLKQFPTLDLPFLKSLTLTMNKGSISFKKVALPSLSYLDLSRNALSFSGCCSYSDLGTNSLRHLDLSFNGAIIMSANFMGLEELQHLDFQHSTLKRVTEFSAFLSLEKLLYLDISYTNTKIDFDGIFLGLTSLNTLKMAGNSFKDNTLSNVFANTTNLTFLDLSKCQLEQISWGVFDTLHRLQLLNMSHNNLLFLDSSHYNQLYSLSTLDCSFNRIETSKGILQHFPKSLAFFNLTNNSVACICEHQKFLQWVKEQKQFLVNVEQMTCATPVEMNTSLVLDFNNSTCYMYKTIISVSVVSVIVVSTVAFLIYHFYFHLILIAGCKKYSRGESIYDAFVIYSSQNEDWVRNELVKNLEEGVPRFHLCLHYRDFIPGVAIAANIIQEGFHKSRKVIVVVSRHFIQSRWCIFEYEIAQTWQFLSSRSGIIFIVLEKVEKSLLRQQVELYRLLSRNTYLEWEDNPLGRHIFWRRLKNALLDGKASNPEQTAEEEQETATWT
The experiment in a line: Inhibition of TLR4 in BALB/c mouse BMDM assessed as downregulation of LPS-stimulated IL-12p40 level at 5 ug/ml preincubated for 18 hrs followed by LPS challenge measured after 24 hrs by ELISA relative to control. Put shortly:
as §1

Assay [4] addresses T3, Toll-like receptor 9 (Mus musculus) (UniProt Q9EQU3).
T3 sequence (whole entry): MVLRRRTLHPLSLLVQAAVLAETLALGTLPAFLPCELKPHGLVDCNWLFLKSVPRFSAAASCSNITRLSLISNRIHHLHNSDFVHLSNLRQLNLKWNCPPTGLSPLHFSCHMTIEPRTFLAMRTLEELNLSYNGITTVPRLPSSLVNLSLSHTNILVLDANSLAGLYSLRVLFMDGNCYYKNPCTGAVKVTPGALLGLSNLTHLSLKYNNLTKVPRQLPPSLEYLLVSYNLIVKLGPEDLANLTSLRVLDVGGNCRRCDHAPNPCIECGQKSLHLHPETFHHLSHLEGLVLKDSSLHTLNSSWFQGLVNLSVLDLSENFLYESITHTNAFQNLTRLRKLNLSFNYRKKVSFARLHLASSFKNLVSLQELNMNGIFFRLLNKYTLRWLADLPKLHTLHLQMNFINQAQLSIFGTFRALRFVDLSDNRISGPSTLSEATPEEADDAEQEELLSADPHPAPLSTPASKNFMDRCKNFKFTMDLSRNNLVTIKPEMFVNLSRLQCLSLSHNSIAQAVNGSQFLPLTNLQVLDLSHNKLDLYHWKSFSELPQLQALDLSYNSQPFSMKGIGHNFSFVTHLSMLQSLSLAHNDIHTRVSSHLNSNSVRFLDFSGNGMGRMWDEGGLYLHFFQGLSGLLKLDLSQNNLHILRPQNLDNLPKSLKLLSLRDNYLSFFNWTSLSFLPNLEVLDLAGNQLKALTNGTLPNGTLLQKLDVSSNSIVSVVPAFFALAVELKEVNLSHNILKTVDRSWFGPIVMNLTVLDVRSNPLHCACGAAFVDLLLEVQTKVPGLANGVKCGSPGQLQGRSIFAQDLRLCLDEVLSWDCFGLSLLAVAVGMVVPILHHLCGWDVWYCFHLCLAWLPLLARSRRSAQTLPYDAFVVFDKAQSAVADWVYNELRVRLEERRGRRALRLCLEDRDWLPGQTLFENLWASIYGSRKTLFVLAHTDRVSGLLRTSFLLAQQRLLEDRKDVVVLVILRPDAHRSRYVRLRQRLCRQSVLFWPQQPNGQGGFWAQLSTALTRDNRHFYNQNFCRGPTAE
Briefly: Inhibition of TLR9 in BALB/c mouse BMDM assessed as downregulation of CpG-stimulated IL-6 level at 5 ug/ml preincubated for 18 hrs followed by CpG challenge measured after 24 hrs by ELISA relative to control. Put shortly:
as §1

For assay [5], the target named is T2, Toll-like receptor 4 (Mus musculus). The experiment in a line: Inhibition of TLR4 in BALB/c mouse BMDM assessed as downregulation of LPS-stimulated IL-6 level at 5 ug/ml preincubated for 18 hrs followed by LPS challenge measured after 24 hrs by ELISA relative to control. The essentials:
as §1

Assay [6] has as its target T3, Toll-like receptor 9 (Mus musculus). Briefly: Inhibition of TLR9 in BALB/c mouse BMDM assessed as downregulation of CpG-stimulated IL-12p40 level at 5 ug/ml preincubated for 18 hrs followed by CpG challenge measured after 24 hrs by ELISA relative to control. The essentials: as §1

Activity calls are given as the source filed them. The rule behind the calls is not given here.

As for `CN(C)CCCNS(=O)(=O)Cc1ccc(Br)cc1`, the inhibition result in assay [1], in assay [2], in assay [3], in assay [4], in assay [5] and in assay [6] was “inactive” each time.

Consider `CC[C@@H](C)NCCS(=O)(=O)c1ccccc1`, for which the inhibition entry in assay [1], in assay [2], in assay [3], in assay [4], in assay [5] and in assay [6] was “inactive” each time.

In the case of `COc1cccc(C(=O)NCCN(C)C)c1`, the inhibition result in assay [1], in assay [3] and in assay [4] was “Active” in each case. The inhibition result in assay [2], in assay [5] and in assay [6] was “inactive” in each case.

As for `Cc1ccc(CNS(=O)(=O)CCN(C)C)cc1`, the inhibition entry in assay [1], in assay [2], in assay [3], in assay [4], in assay [5] and in assay [6] was “inactive” throughout.

Consider `O=S(=O)(CCN1CCCC1)NCc1ccccc1`, for which the inhibition result in assay [1], in assay [2], in assay [3], in assay [4], in assay [5] and in assay [6] was “inactive” throughout.

With `COc1cccc(C(=O)NCCCN(C)C)c1`, the inhibition result in assay [1], in assay [2], in assay [5] and in assay [6] was “inactive” throughout. Moreover, the inhibition result in assay [3] and in assay [4] was “Active” each time.

For the compound `Cc1ccc(CS(=O)(=O)CCCN2CCOCC2)cc1`, the inhibition result in assay [1], in assay [2], in assay [3], in assay [4], in assay [5] and in assay [6] was “inactive” in each case.

For the compound `C[N+]1(CCCS(=O)(=O)Cc2ccc(Br)cc2)CCOCC1`, the inhibition result in assay [1], in assay [2], in assay [3], in assay [4], in assay [5] and in assay [6] was “inactive” each time.

Take `CN(C)CCNS(=O)(=O)Cc1ccc([N+](=O)[O-])cc1`: the inhibition entry in assay [1], in assay [3], in assay [4], in assay [5] and in assay [6] was “inactive” throughout. Moreover, the inhibition result in assay [2] was “Active”.

For the compound `CN(C)CCCNS(=O)(=O)Cc1ccc(F)cc1`, the inhibition result in assay [1], in assay [2], in assay [3], in assay [4], in assay [5] and in assay [6] was “inactive” each time.

On to `O=S(=O)(Cc1ccccc1)NCCN1CCOCC1`, for which the inhibition result in assay [1], in assay [2], in assay [3], in assay [4], in assay [5] and in assay [6] was “inactive” each time.

Regarding `C[N+](C)(C)CCS(=O)(=O)Cc1ccc(Br)cc1`, the inhibition result in assay [1], in assay [2], in assay [3], in assay [4], in assay [5] and in assay [6] was “inactive” each time.

On to `Cc1ccc(CNS(=O)(=O)CCN(C)CCN(C)C)cc1`, for which the inhibition result in assay [1] and in assay [6] was “inactive” in each case. The inhibition result in assay [2], in assay [3], in assay [4] and in assay [5] was “Active” throughout.

Regarding `O=S(=O)(CCN1CCOCC1)NCc1ccccc1`, the inhibition entry in assay [1], in assay [2], in assay [3], in assay [4], in assay [5] and in assay [6] was “inactive” throughout.

Regarding `CC[C@@H](C)NCCS(=O)(=O)Cc1cccc(F)c1`, the inhibition entry in assay [1] and in assay [2] was “Active” throughout. Further, the inhibition entry in assay [3], in assay [4], in assay [5] and in assay [6] was “inactive” in each case.

Take `CN1CCN(CCS(=O)(=O)c2ccccc2)CC1`: the inhibition entry in assay [1], in assay [2], in assay [3], in assay [4], in assay [5] and in assay [6] was “inactive” each time.

Consider `O=S(=O)(CCN1CCOCC1)NCc1ccc(Br)cc1`, for which the inhibition result in assay [1], in assay [2], in assay [3], in assay [4], in assay [5] and in assay [6] was “inactive” each time.

Consider `CN(C)CCN(C)CCS(=O)(=O)Nc1ccccc1`, for which the inhibition entry in assay [1], in assay [2], in assay [4], in assay [5] and in assay [6] was “inactive” each time. The inhibition result in assay [3] is “Active”.

(Values after ChEMBL document CHEMBL3108700, “Designing anti-inflammatory drugs from parasitic worms: a synthetic small molecule analogue of the Acanthocheilonema viteae product ES-62 prevents development of collagen-induced arthritis” (J Med Chem, 2013).)
